Our source for the IC50 and Ki values is ChEMBL document CHEMBL1131440, “Synthesis and potent antifolate activity and cytotoxicity of B-ring deaza analogues of the nonpolyglutamatable dihydrofolate reductase inhibitor Nalpha-(4-amino-4-deoxypteroyl)-Ndelta-hemiphthaloyl- L-ornithine (PT523)” (J Med Chem, 1998).

Experiment [1] is described as follows: Compound was tested for in vitro antitumor activity, using SCC25 human head and neck squamous carcinoma cells. The class given is functional. The following applies: SCC-25. The method, boiled down: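 Clonogenic assay: SCC25 cells exposed to graded drug concentrations for 72 h at 37 °C, 5% CO2, in DMEM with 10% FBS and hydrocortisone ([…]). Then replated as single cells at drug-dependent densities and grown in drug-free medium 10-14 days. Colonies stained with crystal violet; only colonies of ≥50 cells scored. IC50 is mean ± SD of ≥3 assays on different days.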

For the next experiment, the target named is T1, Dihydrofolate reductase (Homo sapiens, UniProt P00374).
T1 sequence (P00374 whole entry): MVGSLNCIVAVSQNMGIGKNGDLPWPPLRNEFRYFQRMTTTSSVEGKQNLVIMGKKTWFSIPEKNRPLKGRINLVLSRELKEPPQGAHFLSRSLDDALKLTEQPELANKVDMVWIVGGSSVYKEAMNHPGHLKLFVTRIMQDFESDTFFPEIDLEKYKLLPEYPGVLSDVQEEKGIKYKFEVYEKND
Put plainly: Compound was evaluated for the inhibition of Dihydrofolate reductase at concentration ranged from 0.15-0.50 uM.

One may read the IC50 as the concentration that inhibits the measured activity by half. What is called Ki is the equilibrium dissociation constant of an inhibitor or competing ligand from its target. Lower therefore signals tighter binding. Take `Nc1nc(N)c2c(Cl)c(CNc3ccc(C(=O)NC(CCCNC(=O)c4ccccc4C(=O)O)C(=O)O)cc3)ccc2n1` (stereo not drawn): the IC50 in experiment [1] came out at 0.33 nM. At Dihydrofolate reductase, this compound yielded an inhibition constant Ki of 0.11 pM.
Consider `Nc1nc(N)c2nc(CNc3ccc(C(=O)NC(CCCNC(=O)c4ccccc4C(=O)O)C(=O)O)cc3)ccc2n1` (stereo not drawn), for which the IC50 in experiment [1] was determined as 1.2 nM. The compound also had a Ki on Dihydrofolate reductase of 0.19 pM.
For `Cc1c(CNc2ccc(C(=O)NC(CCCNC(=O)c3ccccc3C(=O)O)C(=O)O)cc2)ccc2nc(N)nc(N)c12` (stereo not drawn) the same measures were 0.44 nM and 0.1 pM.
The compound `Nc1nc(N)c2cc(CNc3ccc(C(=O)NC(CCCNC(=O)c4ccccc4C(=O)O)C(=O)O)cc3)cnc2n1` (stereo not drawn) yielded an IC50 in experiment [1] of 1.8 nM. In addition, affinity at Dihydrofolate reductase was put at a Ki of 0.41 pM.
